Results on 36 molecules are retold here after ChEMBL document CHEMBL2176947, “Discovery of the First Potent Inhibitors of Mutant IDH1 That Lower Tumor 2-HG in Vivo” (ACS Med Chem Lett, 2012).

The source made the active and inactive calls. The rule behind the calls is not given here.

Data set [1] concerns the target T1, Isocitrate dehydrogenase [NADP] cytoplasmic (Homo sapiens, UniProt O75874, R132H). Kind of data set: Inhibition of IDH1 R132H mutant using alpha-ketoglutarate as substrate after 60 mins by resazurin-based fluorimetric analysis.
The nature of data set [2]: Growth inhibition of human U87 cells after 72 hrs by CellTiter-Glo assay. The format is functional, U-87MG ATCC. Conditions: U-87 MG. The essentials: (§1)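 Cells exposed to compound for 72 h, run within the same experiment as the 2-HG assay; total cellular ATP measured; concentration giving 50% growth inhibition (GI50) determined.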
The target in data set [3] is T2, Isocitrate dehydrogenase [NADP] cytoplasmic (Homo sapiens, UniProt O75874, R132C). Nature of the data set: Inhibition of IDH1 R132C mutant using alpha-ketoglutarate as substrate after 60 mins by resazurin-based fluorimetric analysis.
T2 sequence (O75874 2-414 R132C limits assumed): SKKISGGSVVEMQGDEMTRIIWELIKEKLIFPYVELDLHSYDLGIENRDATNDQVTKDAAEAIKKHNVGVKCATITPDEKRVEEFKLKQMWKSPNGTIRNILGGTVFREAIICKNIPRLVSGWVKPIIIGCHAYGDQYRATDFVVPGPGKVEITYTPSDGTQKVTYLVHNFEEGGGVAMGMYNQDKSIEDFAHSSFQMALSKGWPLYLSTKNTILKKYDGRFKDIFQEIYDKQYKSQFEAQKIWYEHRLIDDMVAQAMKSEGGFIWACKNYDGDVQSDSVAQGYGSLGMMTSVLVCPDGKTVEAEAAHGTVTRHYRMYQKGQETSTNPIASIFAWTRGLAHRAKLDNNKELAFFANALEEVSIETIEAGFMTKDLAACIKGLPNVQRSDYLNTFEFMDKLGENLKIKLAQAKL
The target in data set [4] is T3, Isocitrate dehydrogenase [NADP] cytoplasmic (Homo sapiens, UniProt O75874). Kind of data set: Inhibition of wild type IDH1 using DL-isocitrate as substrate by resazurin-based fluorimetric analysis.
T3 sequence (O75874 whole entry): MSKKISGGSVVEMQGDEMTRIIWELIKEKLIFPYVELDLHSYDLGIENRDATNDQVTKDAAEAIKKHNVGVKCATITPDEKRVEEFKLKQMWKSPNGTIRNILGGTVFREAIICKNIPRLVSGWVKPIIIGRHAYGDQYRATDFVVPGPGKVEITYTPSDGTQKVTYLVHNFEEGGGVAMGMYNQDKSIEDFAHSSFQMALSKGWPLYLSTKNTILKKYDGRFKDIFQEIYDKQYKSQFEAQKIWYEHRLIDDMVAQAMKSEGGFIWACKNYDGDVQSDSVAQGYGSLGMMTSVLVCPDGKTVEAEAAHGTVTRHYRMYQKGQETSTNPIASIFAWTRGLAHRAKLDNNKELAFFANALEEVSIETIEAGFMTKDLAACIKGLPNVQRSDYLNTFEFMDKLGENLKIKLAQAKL
In data set [5] the target is T3, Isocitrate dehydrogenase [NADP] cytoplasmic. Kind of data set: Inhibition of wild type IDH1 using DL-isocitrate as substrate by resazurin-based fluorimetric analysis relative to control.
The test system of the next data set is HT-1080. Nature of the data set: Growth inhibition of human HT1080 cells after 72 hrs by CellTiter-Glo assay. It is filed as functional. The settings on record: HT-1080, 72 h. In outline: as §1
Data set [6] concerns the target T1, Isocitrate dehydrogenase [NADP] cytoplasmic. Nature of the data set: Inhibition of IDH1 R132H mutant expressed in human U87 cells assessed as inhibition of 2-hydroxyglutarate production after 48 hrs by LC/MS analysis. The format is cell-based, U-87MG ATCC.
Data set [7] has as its target T2, Isocitrate dehydrogenase [NADP] cytoplasmic. Nature of the data set: Inhibition of IDH1 R132C mutant endogenously expressing human HT1080 cells assessed as inhibition of 2-hydroxyglutarate production after 48 hrs by LC/MS analysis.
In data set [8] the test system is Isocitrate dehydrogenase [NADP] cytoplasmic (Homo sapiens), O75874 [R132H]. Kind of data set: Uncompetitive inhibition of IDH1 R132H mutant using NADPH as substrate by stopped-flow spectrophotometric analysis.
Isocitrate dehydrogenase [NADP] cytoplasmic (Homo sapiens), O75874 [R132H], sequence (O75874 whole entry R132H): as the sequence (O75874 whole entry) above, with R132H counted along it
For data set [9] the test system is unchanged. Nature of the data set: Competitive inhibition of IDH1 R132H mutant using alpha-ketoglutarate as substrate by stopped-flow spectrophotometric analysis.
Data set [10] has the same test system. Nature of the data set: Reversible inhibition of IDH1 R132H mutant using alpha-ketoglutarate as substrate by stopped-flow spectrophotometric analysis.
A short description of data set [11]: Hepatic extraction ratio in rat liver microsomes. The format is ADME, Microsome. The settings on record: read-out: ERH. In outline:
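Compound incubated with rat liver microsomes in vitro. Turnover in the incubation was used to estimate the hepatic extraction ratio. Human microsomes were run alongside.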

Data set [12] has as its system Mus musculus. Nature of the data set: Inhibition of IDH1 R132H mutant in human U87 cells xenografted in CD1 nude mouse assessed as inhibition of 2-hydroxyglutarate production at 150 mg/kg, ip administered BID by LC/MS analysis relative to vehicle-treated control. The format is functional, U-87MG ATCC. Conditions: route intraperitoneal. In outline: (§2)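 Female nude mice bearing U87 R132H tumor xenografts dosed IP at 150 mg/kg in 0.5% MC/0.2% Tween 80, one dose or three BID doses; blood and tumor sampled at several time points; tumor 2-HG quantified by LC/MS/MS against vehicle-dosed animals.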

The subject of data set [13] is Mus musculus. Nature of the data set: Inhibition of IDH1 R132H mutant in human U87 cells xenografted in CD1 nude mouse assessed as inhibition of 2-hydroxyglutarate production at 150 mg/kg, ip administered as single dose by LC/MS analysis relative to vehicle-treated control. The format is functional, U-87MG ATCC. The settings on record: route intraperitoneal. The essentials:
as §2

Data set [14] in a line: AUC (0 to 24 hrs) in mouse at 50 mg/kg, ip. It is filed as ADME, organism-based. Details: time < 24 hr, dose 50 mg/kg, route intraperitoneal. The settings on record: plasma. The essentials:
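Mouse given a single IP dose of 50 mg/kg; plasma exposure expressed as AUC0−24h.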

Data set [15] is described as follows: Plasma protein binding in mouse by equilibrium dialysis method. The format is ADME, cell-free. The settings on record: read-out: PPB (converted). The essentials:
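Mouse plasma protein binding measured by equilibrium dialysis.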

Data set [16] is described as follows: Fraction unbound in CD1 nude mouse plasma xenografted with human U87 cells expressing IDH1 R132H mutant at 150 mg/kg, ip administered BID for 1 day. Details: dose 150 mg/kg, route intraperitoneal. The format is ADME, organism-based, U-87MG ATCC.

T1 sequence (O75874 2-414 R132H limits assumed): as the sequence (O75874 2-414 R132C limits assumed) above, with C131H counted along it

Regarding `Cc1ccccc1C(C(=O)NC1CCCCC1)N(C(=O)CNC1CC1)c1cccc(F)c1` (racemic), in [1], the IC50 turned out to be 190 nM.
On to `O=C(NC1CCCCC1)[C@H](c1ccccc1)N(C(=O)Cc1cccs1)c1cccc(F)c1`, for which the IC50 in data set [1] came to 60 nM.
With `Cc1ccccc1C(C(=O)NC1CCCCC1)N(C(=O)CNC1CCCC1)c1cccc(F)c1` (racemic), the IC50 in data set [1] came out at 450 nM.
As to `Cc1ccccc1C(C(=O)NC1CCC1)N(C(=O)Cc1cccs1)c1cccc(F)c1` (racemic), in data set [1], the IC50 was determined as 290 nM.
For `Cc1ccccc1C(C(=O)NC1CCCCC1)N(C(=O)Cc1c[nH]c2ccccc12)c1cccc(F)c1` (racemic), the values for the GI50 (in data set [2]; in the data set with HT-1080) were more than 20000 nM and more than 3000 nM, respectively. The IC50 in [3] is 30 nM; in data set [4], 6300 nM; in data set [1], 60 nM; in data set [6], 360 nM; in data set [7], 90 nM. The Imax in data set [5] came to 39%.
In turn, `Cc1ccccc1C(C(=O)NC1CCCCC1)N(C(=O)CN(C)c1ccccc1)c1cccc(F)c1` (racemic) displayed an IC50 in [1] of 50 nM.
`O=C(NC1CCCCC1)C(c1ccccc1)N(C(=O)Cc1cccs1)c1cccc(F)c1` (configuration not stated) returned an IC50 in [1] of 80 nM.
`CC(C(=O)NC1CCCCC1)(c1ccccc1)N(C(=O)Cc1cccs1)c1cccc(F)c1` (racemic): the midpoint of inhibition in data set [1], the IC50, lay at 1400 nM.
For `Cc1ccccc1C(C(=O)NC1CCCCC1)N(C(=O)Cc1cscn1)c1cccc(F)c1` (racemic), the GI50 (in data set [2]; in the data set on HT-1080) was more than 20000 nM throughout. The IC50 was 60 nM in data set [3]; 19700 nM in data set [4]; 100 nM in [1]; 290 nM in data set [6]; 220 nM in data set [7]. Besides, the Imax in data set [5] is 32%.
As to `Cc1ccccc1C(C(=O)NC1CCCCC1)N(C(=O)CN)c1cccc(F)c1` (racemic), the IC50 in data set [1] came out at 7800 nM.
With `Cc1ccccc1C(C(=O)NC1CCCCC1)N(C(=O)Cc1ccncc1)c1cccc(F)c1` (racemic), the GI50 (in [2]; with HT-1080) was more than 20000 nM throughout. Moreover, the IC50 came out at 50 nM in [3]; 19300 nM in [4]; 50 nM in data set [1]; 210 nM in [6]; 260 nM in data set [7]. In [5], this molecule had an Imax of 34%.
`Cc1ccccc1NC(=O)C(c1ccccc1C)N(C(=O)Cc1cccs1)c1cccc(F)c1` (racemic) gave an IC50 in data set [1] of 570 nM.
`Cc1ccccc1C(C(=O)NC1CCCCC1)N(C(=O)CN1CCc2ccccc21)c1cccc(F)c1` (racemic): in [1], 140 nM corresponded to half-maximal inhibition (IC50).
In turn, `Cc1ccccc1C(C(=O)NC1CCCCC1)N(C(=O)Cn1cncn1)c1cccc(F)c1` (racemic) yielded an IC50 in [1] of 140 nM.
In the case of `Cc1ccccc1C(C(=O)NC1CCCCC1)N(C(=O)Cc1cccs1)c1cccc(F)c1` (racemic), the GI50 (in data set [2]; with HT-1080) was more than 20000 nM each time. Further, the IC50 in [3] was determined as 30 nM; in [4], 2900 nM; in [1], 50 nM; in data set [6], 190 nM; in data set [7], 150 nM. Moreover, in data set [5], the Imax stood at 22%.
Turning to `Cc1ccccc1C(C(=O)NC1CCCCC1)N(CCc1cccs1)c1cccc(F)c1` (racemic), the IC50 in [1] was more than 100000 nM.
Same read-out and setting: under `Cc1ccccc1C(CNC1CCCCC1)N(C(=O)Cc1cccs1)c1cccc(F)c1` (racemic) stands more than 100000 nM.
On to `Cc1ccccc1C(C(=O)NC1CCCCC1)N(C(=O)Cn1ccc2ccccc21)c1cccc(F)c1` (racemic), for which the GI50 (in data set [2]; in the data set on HT-1080) was more than 20000 nM each time. Further, the IC50 was 40 nM in data set [3]; more than 100000 nM in data set [4]; 70 nM in [1]; 370 nM in data set [6]; 170 nM in data set [7].
Turning to `Cc1ccccc1C(C(=O)NC1CCCC1)N(C(=O)Cc1cccs1)c1cccc(F)c1` (configuration not stated), the GI50 (in data set [2]; in the data set on HT-1080) was more than 20000 nM in each case. For the same molecule, the inhibition result in [8], in [9] and in data set [10] was “Active” in each case. Moreover, the concentration for half-maximal inhibition (IC50) in data set [3] is 50 nM; in data set [4] it was 7700 nM; in [1], 90 nM; in data set [6], 580 nM; in data set [7], 390 nM. The Imax in data set [5] came to 32%.
As for `Cc1ccccc1C(C(=O)NC1CCCCC1)N(C(=O)CN1CCCC1)c1cccc(F)c1` (racemic), the midpoint of inhibition in [1], the IC50, lay at 1630 nM.
As to `Cc1ccccc1C(C(=O)NC1CCCCC1)N(C(=O)CNC1CCCCC1)c1cccc(F)c1` (racemic), it took 1270 nM to reach half-maximal inhibition in data set [1] (IC50).
On to `O=C(NC1CCCCC1)[C@@H](c1ccccc1)N(C(=O)Cc1cccs1)c1cccc(F)c1`, for which the IC50 in [1] is more than 11000 nM.
As for `Cc1ccccc1C(C(=O)NC1CCCCC1)N(C(=O)CNc1ccccc1)c1cccc(F)c1` (racemic), it took 60 nM to reach half-maximal inhibition in [1] (IC50).
The molecule `Cc1ccccc1C(C(=O)NC1CCOCC1)N(C(=O)Cc1cccs1)c1cccc(F)c1` (racemic) registered an IC50 in [1] of 640 nM.
Consider `Cc1ccccc1C(C(=O)NC1CCCCC1)N(C(=O)Cn1c(C)nc2ccccc21)c1cccc(F)c1` (racemic), for which the GI50 (in [2]; with HT-1080) was more than 20000 nM each time. Besides, the IC50 in [3] is 40 nM; in data set [4] it was more than 100000 nM; in data set [1], 80 nM; in [6], 240 nM; in data set [7] it was 110 nM.
Consider `Cc1ccccc1C(C(=O)NC1CCCCC1)N(C(=O)CN1CCOCC1)c1cccc(F)c1` (racemic), for which half-maximal inhibition in data set [1] (IC50) was put at 240 nM.
In data set [1], `CN(C(=O)C(c1ccccc1)N(C(=O)Cc1cccs1)c1cccc(F)c1)C1CCCCC1` (racemic) returned an IC50 of 3600 nM.
Consider `Cc1ccccc1C(C(=O)NC1CCNCC1)N(C(=O)Cc1cccs1)c1cccc(F)c1` (racemic), for which the IC50 in data set [1] stood at 53100 nM.
In the case of `Cc1ccccc1C(C(=O)NC1CCCCC1)N(C(=O)Cn1ccnc1C)c1cccc(F)c1` (racemic), the GI50 (in data set [2]; with HT-1080) was more than 20000 nM throughout. For the same molecule, in data set [11], the hepatic extraction ratio came to 0.85. Further, the IC50 is 160 nM in data set [3], more than 100000 nM in [4], 70 nM in data set [1] and 480 nM in [7]. For the same molecule, the Imax with Mus musculus [12] is given as 89.4%; in the data set on Mus musculus [13], 69%. The AUC(0-t) at 24 h in [14] was 20800 ng·h/mL. Also, the fraction unbound in [15] is 0.043. In [16], this molecule displayed a fraction unbound at 24 h of 0.043.
Consider `Cc1ccccc1C(C(=O)NC1CCCCC1)N(C(=O)Cn1cccn1)c1cccc(F)c1` (racemic), for which, in data set [1], half-maximal inhibition (IC50) was put at 420 nM.
The same measure, in the same setting: under `Cc1ccccc1C(C(=O)NC1CCCCC1)N(C(=O)CN1CCNCC1)c1cccc(F)c1` (racemic) stands 5640 nM; under `Cc1ccccc1C(C(=O)NC1CCCCC1)N(C(=O)Cc1cncnc1)c1cccc(F)c1` (racemic), 1100 nM; under `Cc1ccccc1C(C(=O)NC1CCCCC1)N(C(=O)CCl)c1cccc(F)c1` (racemic), 900 nM.
In data set [1], `Cc1ccccc1C(C(=O)NCc1ccccc1)N(C(=O)Cc1cccs1)c1cccc(F)c1` (racemic) came in with a concentration for half-maximal inhibition (IC50) of 1800 nM.
In the case of `Cc1ccccc1C(C(=O)NC(C)(C)C)N(C(=O)Cc1cccs1)c1cccc(F)c1` (racemic), the IC50 in [1] came out at 860 nM.
As to `Cc1ccccc1C(C(=O)NC1CC1)N(C(=O)Cc1cccs1)c1cccc(F)c1` (racemic), the IC50 in data set [1] was determined as 2880 nM.
